Target: T1, Peroxisome proliferator-activated receptor gamma (Homo sapiens, UniProt P37231)
T1 sequence (P37231 whole entry): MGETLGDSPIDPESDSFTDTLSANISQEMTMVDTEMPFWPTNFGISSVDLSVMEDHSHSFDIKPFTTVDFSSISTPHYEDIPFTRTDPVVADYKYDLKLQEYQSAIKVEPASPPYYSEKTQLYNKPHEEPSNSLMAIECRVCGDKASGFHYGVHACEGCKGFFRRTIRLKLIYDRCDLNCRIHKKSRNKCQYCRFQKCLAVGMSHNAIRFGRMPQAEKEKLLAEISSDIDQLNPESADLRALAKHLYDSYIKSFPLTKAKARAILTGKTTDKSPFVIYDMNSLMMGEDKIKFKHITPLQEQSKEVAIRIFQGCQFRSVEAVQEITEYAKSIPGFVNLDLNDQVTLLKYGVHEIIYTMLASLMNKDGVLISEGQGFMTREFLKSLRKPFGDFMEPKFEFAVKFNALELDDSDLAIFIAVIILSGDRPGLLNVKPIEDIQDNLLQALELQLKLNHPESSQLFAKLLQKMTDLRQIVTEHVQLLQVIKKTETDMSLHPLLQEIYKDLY
Assay: Agonist activity at PPARgamma in human MKN45 cells assessed as induction of cell aggregation incubated for 5 days by Hoechst 33342 staining based IN cell analyzer method
How it was run: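 MKN45 cells in RPMI1640 with 10% FBS at 37 °C, 5% CO2, seeded 2500 cells/well and exposed to compound 1-1000 nM (n = 3 per concentration) for 5 days. Nuclei stained with Hoechst 33342, imaged on IN Cell Analyzer, nuclear area computed. Maximum activity expressed as % of reference compound maximum; EC50 = concentration giving 50% of own maximum.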

Row | SMILES | EC50 [nM]
1 | COCc1nc2cc(Cl)ccn2c1Cc1ccc2c(c1)COc1cc(F)ccc1/C2=C(\C)c1noc(=O)[nH]1 | 1

Target: not listed separately
Assay: Agonist activity at PPARgamma in human MKN45 cells assessed as induction of cell aggregation incubated for 5 days by Hoechst 33342 staining based IN cell analyzer method

Row | SMILES | EC50 [nM]
2 | C/C(=C1/c2ccc(Cn3c(C4CC4)nc4cscc43)cc2COc2cc(F)ccc21)c1noc(=O)[nH]1 | 3
3 | CCCc1nc2c(C)cccc2n1Cc1ccc2c(c1)COc1ccccc1/C2=C(\C)c1noc(=O)[nH]1 | 3.3
4 | C/C(=C1/c2ccc(Cc3c(C4CC4)nc4cc(Cl)ccn34)cc2COc2cc(F)ccc21)c1noc(=O)[nH]1 | 1.4
5 | C/C(=C1/c2ccc(Cc3c(C4CC4)nc4cc(F)ccn34)cc2COc2cc(F)ccc21)c1noc(=O)[nH]1 | 1.7
6 | C/C(=C1/c2ccc(Cc3c(C4CC4)nc4ccccn34)cc2COc2cc(F)ccc21)c1noc(=O)[nH]1 | 5.3
7 | CCCc1nc2ccccc2n1Cc1ccc2c(c1)COc1ccc(F)cc1/C2=C(\C)c1noc(=O)[nH]1 | 7
8 | CCCc1nc2ccccc2n1Cc1ccc2c(c1)COc1c(F)cccc1/C2=C(\C)c1noc(=O)[nH]1 | 3.8
9 | C/C(=C1/c2ccc(Cn3c(C4CC4)nc4c(Cl)ccnc43)cc2COc2cc(F)ccc21)c1noc(=O)[nH]1 | 32
10 | C/C(=C1/c2ccc(Cc3c(C4CC4)nc4c5c(ccn34)OCC5)cc2COc2cc(F)ccc21)c1noc(=O)[nH]1 | 19
11 | CCCc1nc2ccccc2n1Cc1ccc2c(c1)COc1cc(F)ccc1/C2=C(\C)c1noc(=O)[nH]1 | 1
12 | C/C(=C1/c2ccc(Cc3c(C4CC4)nc4ccc(Cl)cn34)cc2COc2cc(F)ccc21)c1noc(=O)[nH]1 | 2
13 | C/C(=C1/c2ccc(Cn3c(C4CC4)nc4c(Cl)nccc43)cc2COc2cc(F)ccc21)c1noc(=O)[nH]1 | 22
14 | C/C(=C1/c2ccc(Cc3c(C4CC4)nc4c(Cl)cccn34)cc2COc2cc(F)ccc21)c1noc(=O)[nH]1 | 2.5
